This is an account of results in ChEMBL document CHEMBL2010780, “Pyridine Carboxamides: Potent Palm Site Inhibitors of HCV NS5B Polymerase” (ACS Med Chem Lett, 2010).

The test system of data set [1] is Hepatitis C virus. Put plainly: Ratio of IC50 for Hepatitis C virus genotype 1b Con1 NS5B Cdelta21 polymerase thumb site 1 P495L mutant to IC50 for Hepatitis C virus genotype 1b Con1 NS5B Cdelta21 polymerase. Further details: species or system Hepacivirus hominis.
Data set [2] concerns Hepatitis C virus. In words: Ratio of IC50 for Hepatitis C virus genotype 1b Con1 NS5B Cdelta21 polymerase palm site 1 M414T mutant to IC50 for Hepatitis C virus genotype 1b Con1 NS5B Cdelta21 polymerase. Further details: species or system Hepacivirus hominis.
Data set [3] deals with Hepatitis C virus. Put plainly: Ratio of IC50 for Hepatitis C virus genotype 1b Con1 NS5B Cdelta21 polymerase thumb site 2 M423T mutant to IC50 for Hepatitis C virus genotype 1b Con1 NS5B Cdelta21 polymerase. Set-up: species or system Hepacivirus hominis.
For data set [4], the system named is Hepatitis C virus. In words: Ratio of IC50 for Hepatitis C virus genotype 1b Con1 NS5B Cdelta21 polymerase palm site 1 G554D mutant to IC50 for Hepatitis C virus genotype 1b Con1 NS5B Cdelta21 polymerase. Further details: species or system Hepacivirus hominis.
Data set [5] has as its system Hepatitis C virus genotype 2. Put plainly: Inhibition of Hepatitis C virus genotype 2 NS5B Cdelta21 polymerase up to 10 uM.
For data set [6], the system named is Hepatitis C virus genotype 4. Put plainly: Inhibition of Hepatitis C virus genotype 4 NS5B Cdelta21 polymerase up to 10 uM.
In data set [7] the test system is Hepatitis C virus. In words: Ratio of IC50 for Hepatitis C virus genotype 1b Con1 NS5B Cdelta21 polymerase palm site 2 C316Y mutant to IC50 for Hepatitis C virus genotype 1b Con1 NS5B Cdelta21 polymerase. Further details: species or system Hepacivirus hominis.
In data set [8] the test system is Hepacivirus hominis. Put plainly: Ratio of IC50 for Hepatitis C virus subtype 1b BK NS5B Cdelta21 polymerase to IC50 for Hepatitis C virus genotype 1b Con1 NS5B Cdelta21 polymerase.
The test system of data set [9] is Hepatitis C virus. Put plainly: Ratio of IC50 for Hepatitis C virus genotype 1b Con1 NS5B Cdelta21 polymerase palm site 2 C316N mutant to IC50 for Hepatitis C virus genotype 1b Con1 NS5B Cdelta21 polymerase. Set-up: species or system Hepacivirus hominis.
The subject of data set [10] is Hepacivirus hominis. In words: Ratio of IC50 for Hepatitis C virus subtype 1a H77 NS5B Cdelta21 polymerase to IC50 for Hepatitis C virus genotype 1b Con1 NS5B Cdelta21 polymerase.
For data set [11], the system named is Hepatitis C virus genotype 3. Put plainly: Inhibition of Hepatitis C virus genotype 3 NS5B Cdelta21 polymerase up to 10 uM.
A short description of data set [12]: Cytotoxicity against human HuH7 cells after 3 days by MTS assay. The format is cell-based, Huh-7. In outline:
(§1)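 Each value is the mean of duplicate experiments run on two separate weighings of compound.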
Background: Tetrazolium dyes change colour on reduction, which living cells bring about.

A short description of data set [13]: Inhibition of Hepatitis C virus genotype 1b Con1 NS5B Cdelta21 polymerase assessed as incorporation of [33P]-CTP into heteropolymer RNA template after 2 hrs. As to conditions: Con1, 2 h. Further details: species or system Hepacivirus hominis. In outline: as §1
The subject of data set [14] is Hepatitis C virus. Put plainly: Antiviral activity against Hepatitis C virus genotype 1b Con1 infected in human HuH7 cells assessed as inhibition of viral RNA replication after 3 by real time PCR analysis. The format is functional, organism-based, Hepacivirus hominis, Huh-7. As to conditions: Hepatitis C virus, Con1, Huh-7; read-out: EC50. A digest of the protocol:
as §1

For data set [15], the system named is Hepatitis C virus. In words: Inhibition of Hepatitis C virus genotype 1b Con1 NS5B Cdelta21 polymerase-mediated RNA synthesis at elongation phase after 22 hrs by single round elongation assay. As to conditions: Hepacivirus hominis. In outline:
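Single-cycle assay measuring elongation from NS5B enzyme–primer–template complexes that were preformed before elongation.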

The nature of data set [16]: Ratio of CC50 for human HuH7 cells to EC50 for Hepatitis C virus genotype 1b Con1. Further details: species or system Huh-7.
For data set [17], the system named is Hepatitis C virus. In words: Inhibition of Hepatitis C virus genotype 1b Con1 NS5B Cdelta21 polymerase-mediated RNA synthesis at initiation phase after 15 mins by primer extension assay. As to conditions: Hepacivirus hominis.

Active and inactive are the calls of the source. The rule behind the calls is not given here.

Regarding `CNC(=O)c1c(-c2ccc(F)cc2)oc2cc(N(CCO)S(C)(=O)=O)c(C3CC3)cc12` [NESBUVIR], the “Ratio IC50” value in data set [1] turned out to be 1; in data set [2] it was 1.5; in [3] it was 1; in data set [4], 1; in data set [7], 50; in data set [8], 6. Moreover, the figures for the “Ratio IC50” value in data set [9] and in data set [10] were 3 and 1, respectively. Besides, the inhibition result in data set [5], in data set [6] and in data set [11] was “inactive” each time.

In the case of `Cc1ncccc1C(=O)Nc1ccc(C(C)C)cc1N1CCN(c2ncnc3[nH]ccc23)CC1`, the “Ratio IC50” value in data set [1] was 1; in data set [2], 27; in data set [3], 1; in data set [4], 8; in [7], >300; in data set [8] it was 27. The figures for the “Ratio IC50” value in [9] and in data set [10] were 4 and 270, respectively. Moreover, in data set [12], the cytotoxic concentration (CC50) at 72 h is > 10 µM. For the same compound, the inhibition result in [5], in data set [6] and in [11] was “inactive” each time. Also, the IC50 in data set [13] amounted to 0.032 µM. Further, the half-maximal effective concentration (EC50) in [14] was determined as 3 µM.

Regarding `Cc1ncccc1C(=O)Nc1ccc(C(C)C)cc1N1CCN(c2ncnc3ccsc23)CC1`, the “Ratio IC50” value in [1] was 1; in [2] it was 21; in data set [3], 1; in data set [4], 4; in [7] it was >300; in data set [8], 14. In addition, the “Ratio IC50” value is 3 in data set [9] and 140 in [10]. The CC50 at 72 h in [12] amounted to 15 µM. The inhibition result in [15], in [5], in data set [6] and in data set [11] was “inactive” each time. For the same compound, the “Ratio CC50/EC50” value in [16] was >20. The inhibition result in [17] was “Active”. Further, in [13], the half-inhibitory concentration (IC50) was found to be 0.014 µM. Also, in data set [14], the concentration giving a half-maximal response (EC50) is 0.7 µM.

`Cc1ncccc1C(=O)Nc1ccc(C(C)C)cc1N1CCN(c2cnccn2)CC1` had a 50% cytotoxic concentration (CC50) at 72 h in data set [12] of 22 µM. The “Ratio CC50/EC50” value in [16] came to 10. Besides, the half-maximal inhibitory concentration (IC50) in [13] came out at 0.52 µM. For the same compound, the 50% effective concentration (EC50) in data set [14] is 2.8 µM.

As for `CC(C)(C)CC[C@@]1(C)CC(C2=NS(=O)(=O)c3cc(NS(C)(=O)=O)ccc3N2)=C(O)c2ccccc21`, the “Ratio IC50” value in data set [1] was 1; in data set [2], 1; in data set [3] it was 1; in data set [4], 100; in data set [7], 3; in [8], 1. Besides, the “Ratio IC50” value in data set [9] and in data set [10] was 1 throughout. Besides, the inhibition entry in data set [5], in data set [6] and in data set [11] was “inactive” each time.

Usually CC50 stands for the concentration giving 50% cytotoxicity. Low readings indicate greater toxicity to the cells, high ones lower toxicity to the cells. One may read the IC50 as the concentration at which inhibition is half-maximal. As a reminder, the EC50 is the concentration at which the effect is half-maximal.
